Assay [1] relates to Escherichia coli. Kind of assay: Antibacterial activity against Escherichia coli ATCC 25922 by broth microdilution assay. The format is functional. A digest of the protocol: (§1)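 Broth microdilution per CLSI guidelines; compounds dissolved in DMSO; single agents tested; growth inhibition read by eye; run in duplicate (table footnote states at least triplicates).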
The subject of assay [2] is Staphylococcus aureus. Kind of assay: Antibacterial activity against Staphylococcus aureus ATCC 29213 by broth microdilution assay. In kind it is functional. The method, boiled down:
as §1

Assay [3] deals with L929. Kind of assay: Cytotoxicity against mouse L929 cells by MTS assay. The format is cell-based. A digest of the protocol: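 MTS assay on L929 mouse fibroblasts; IC50 reported as the average of three independent measurements.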
The nature of assay [4]: Selective index, ratio of IC50 for mouse L929 cells to MIC for Staphylococcus aureus ATCC 29213. The method, boiled down:
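Selectivity index calculated as L929 IC50 (μM) divided by S. aureus MIC (μM).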

For assay [5], the system named is Staphylococcus aureus. Kind of assay: Antibacterial activity against multidrug-resistant Staphylococcus aureus isolate 2490 by broth microdilution assay. In kind it is functional. The method, boiled down:
(§2)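 Broth microdilution MIC per CLSI guidelines against clinical MRSA isolates, for β-lactams and test compound alone and in combination. Compounds were dissolved in DMSO. Growth was read by eye, in duplicate. FIC index = FIC(compound) + FIC(drug); synergy defined as FIC index ≤0.5.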

The subject of assay [6] is Staphylococcus aureus. Kind of assay: Antibacterial activity against multidrug-resistant Staphylococcus aureus isolate 254 by broth microdilution assay. The format is functional. The method, boiled down: as §2
The subject of assay [7] is Staphylococcus aureus. Kind of assay: Antibacterial activity against multidrug-resistant Staphylococcus aureus isolate 231 by broth microdilution assay. In kind it is functional. A digest of the protocol:
as §2

Assay [8] deals with Staphylococcus aureus. Kind of assay: Antibacterial activity against multidrug-resistant Staphylococcus aureus isolate 417 by broth microdilution assay. In kind it is functional. The method, boiled down:
as §2

Assay [9] deals with Staphylococcus aureus. The experiment in a line: Antibacterial activity against multidrug-resistant Staphylococcus aureus isolate 1344 by broth microdilution assay. In kind it is functional. A digest of the protocol:
as §2

The subject of assay [10] is Staphylococcus aureus. Kind of assay: Antibacterial activity against multidrug-resistant Staphylococcus aureus isolate 2901 by broth microdilution assay. In kind it is functional. The method, boiled down: as §2
Assay [11] concerns Staphylococcus aureus. The experiment in a line: Antibacterial activity against multidrug-resistant Staphylococcus aureus isolate 3589 by broth microdilution assay. In kind it is functional. The method, boiled down:
as §2

The test system of assay [12] is Staphylococcus aureus. Kind of assay: Antibacterial activity against multidrug-resistant Staphylococcus aureus isolate 256 by broth microdilution assay. In kind it is functional. The method, boiled down: as §2
Assay [13] relates to Staphylococcus aureus. Kind of assay: Antibacterial activity against multidrug-resistant Staphylococcus aureus isolate 3332 by broth microdilution assay. The format is functional. A digest of the protocol: as §2
The test system of assay [14] is Staphylococcus aureus. Kind of assay: Antibacterial activity against multidrug-resistant Staphylococcus aureus isolate 3411 by broth microdilution assay. In kind it is functional. The method, boiled down:
as §2

Assay [15] concerns Staphylococcus aureus. Kind of assay: Antibacterial activity against multidrug-resistant Staphylococcus aureus isolate 1136 by broth microdilution assay. In kind it is functional. The method, boiled down:
as §2

The subject of assay [16] is Staphylococcus aureus. The experiment in a line: Antibacterial activity against multidrug-resistant Staphylococcus aureus isolate 2895 by broth microdilution assay. The format is functional. A digest of the protocol: as §2
The test system of assay [17] is Staphylococcus aureus. Kind of assay: Antibacterial activity against multidrug-resistant Staphylococcus aureus isolate 2516 by broth microdilution assay. In kind it is functional. A digest of the protocol:
as §2

The test system of assay [18] is Staphylococcus aureus. The experiment in a line: Antibacterial activity against multidrug-resistant Staphylococcus aureus isolate 3267 by broth microdilution assay. The format is functional. The method, boiled down:
as §2

In assay [19] the test system is Staphylococcus aureus. Kind of assay: Antibacterial activity against multidrug-resistant Staphylococcus aureus isolate 757 by broth microdilution assay. The format is functional. A digest of the protocol:
as §2

In assay [20] the test system is Staphylococcus aureus. The experiment in a line: Antibacterial activity against multidrug-resistant Staphylococcus aureus isolate 1749 by broth microdilution assay. The format is functional. The method, boiled down:
as §2

Assay [21] relates to Staphylococcus aureus. The experiment in a line: Antibacterial activity against multidrug-resistant Staphylococcus aureus isolate 1402 by broth microdilution assay. In kind it is functional. A digest of the protocol:
as §2

The test system of assay [22] is Staphylococcus aureus. Kind of assay: Antibacterial activity against multidrug-resistant Staphylococcus aureus isolate 2919 by broth microdilution assay. The format is functional. A digest of the protocol: as §2
Assay [23] deals with Staphylococcus aureus. Kind of assay: Antibacterial activity against multidrug-resistant Staphylococcus aureus isolate 2728 by broth microdilution assay. The format is functional. The method, boiled down: as §2
Assay [24] deals with Staphylococcus aureus. Kind of assay: Antibacterial activity against multidrug-resistant Staphylococcus aureus isolate 1717 by broth microdilution assay. The format is functional. The method, boiled down:
as §2

In assay [25] the test system is Staphylococcus aureus. Kind of assay: Antibacterial activity against multidrug-resistant Staphylococcus aureus isolate 2224 by broth microdilution assay. The format is functional. The method, boiled down:
as §2

Assay [26] concerns Staphylococcus aureus. Kind of assay: Antibacterial activity against multidrug-resistant Staphylococcus aureus isolate 358 by broth microdilution assay. In kind it is functional. A digest of the protocol: as §2
Assay [27] relates to Staphylococcus aureus. The experiment in a line: Antibacterial activity against multidrug-resistant Staphylococcus aureus isolate 3580 by broth microdilution assay. In kind it is functional. The method, boiled down: as §2
For assay [28], the system named is Staphylococcus aureus. Kind of assay: Antibacterial activity against multidrug-resistant Staphylococcus aureus isolate 774 by broth microdilution assay. The format is functional. The method, boiled down:
as §2

The subject of assay [29] is Staphylococcus aureus. The experiment in a line: Antibacterial activity against multidrug-resistant Staphylococcus aureus isolate 200 by broth microdilution assay. In kind it is functional. The method, boiled down: as §2
Assay [30] deals with Staphylococcus aureus. Kind of assay: Antibacterial activity against multidrug-resistant Staphylococcus aureus isolate 2973 by broth microdilution assay. The format is functional. The method, boiled down:
as §2

Assay [31] relates to Staphylococcus aureus. The experiment in a line: Antibacterial activity against multidrug-resistant Staphylococcus aureus isolate 85 by broth microdilution assay. The format is functional. A digest of the protocol:
as §2

Assay [32] concerns Staphylococcus aureus. The experiment in a line: Antibacterial activity against multidrug-resistant Staphylococcus aureus isolate 1449 by broth microdilution assay. The format is functional. A digest of the protocol: as §2

In brackets after ≈: the same amount, converted by molar mass.

Take `CCCCCCCCCN(C)c1ccc(F)c(C(N)=O)c1F`: the MIC is over 64 µg/mL in assay [1] and 3.1 µM (≈ 0.968 µg/mL) in assay [2]. Besides, the midpoint of inhibition in assay [3], the IC50, lay at 60 µM. Further, the “Selectivity Index” value in assay [4] worked out at 19.
On to `NC(=O)c1c(F)ccc(N(Cc2ccc(F)cc2)Cc2ccc(F)cc2)c1F`, for which the values for the MIC in [1] and in [2] were over 64 µg/mL and 50 µM (≈ 19.4 µg/mL), respectively. Besides, in assay [3], the half-maximal inhibitory concentration (IC50) is over 100 µM. In [4], the “Selectivity Index” value was over 2.
As to `CCCCCCCC(C)Nc1ccc(F)c(C(N)=O)c1F` (centres undefined), the MIC in assay [1] was over 64 µg/mL; in assay [2], 13 µM (≈ 3.88 µg/mL). For the same compound, in [3], the IC50 was over 100 µM. The “Selectivity Index” value in assay [4] was over 8.
On to `CCCCCCCCCN(C)c1ccc(F)c(C(=N)N)c1F`, for which the minimal inhibitory concentration (MIC) is over 64 µg/mL in assay [1] and 50 µM (≈ 15.6 µg/mL) in assay [2]. The compound further registered an IC50 in assay [3] of over 100 µM. In addition, the “Selectivity Index” value in assay [4] is reported as over 2.
`C[C@@H](O)[C@H]1C(=O)N2C(C(=O)O)=C(S[C@@H]3CN[C@H](C(=O)N(C)C)C3)[C@H](C)[C@H]12` [MEROPENEM]: the MIC in [5] was found to be 2 µg/mL (≈ 5.22 µM); in [6], 8 µg/mL (≈ 20.9 µM); in assay [7] it was 32 µg/mL (≈ 83.4 µM); in [8], 64 µg/mL (≈ 167 µM); in assay [9], 16 µg/mL (≈ 41.7 µM); in [10], 1 µg/mL (≈ 2.61 µM). Moreover, the MIC in [11] is 4 µg/mL (≈ 10.4 µM); in assay [12], 2 µg/mL (≈ 5.22 µM); in assay [13], 2 µg/mL (≈ 5.22 µM); in [14], 4 µg/mL (≈ 10.4 µM); in assay [15], 2 µg/mL (≈ 5.22 µM); in [16], 1 µg/mL (≈ 2.61 µM). The minimal inhibitory concentration (MIC) in assay [17] stood at 16 µg/mL (≈ 41.7 µM); in assay [18] it was 2 µg/mL (≈ 5.22 µM); in assay [19] it was 4 µg/mL (≈ 10.4 µM); in assay [20], 0.5 µg/mL (≈ 1.3 µM); in assay [21], 1 µg/mL (≈ 2.61 µM); in assay [22] it was 1 µg/mL (≈ 2.61 µM). In addition, the minimal inhibitory concentration (MIC) turned out to be 2 µg/mL (≈ 5.22 µM) in assay [23]; 1 µg/mL (≈ 2.61 µM) in [24]; 2 µg/mL (≈ 5.22 µM) in assay [25]; 0.13 µg/mL (≈ 0.339 µM) in assay [26]; 8 µg/mL (≈ 20.9 µM) in assay [27]; 32 µg/mL (≈ 83.4 µM) in assay [28]. The MIC in assay [29] was found to be 1 µg/mL (≈ 2.61 µM); in [30] it was 1 µg/mL (≈ 2.61 µM); in [31] it was 2 µg/mL (≈ 5.22 µM); in assay [32], 0.13 µg/mL (≈ 0.339 µM).
`CCCCCCCCCNc1ccc(F)c(/C(N)=N/O)c1F`: the values for the MIC in [1] and in [2] were over 64 µg/mL and 50 µM (≈ 15.7 µg/mL), respectively. The compound also had a half-inhibitory concentration (IC50) in assay [3] of over 100 µM. For the same compound, the “Selectivity Index” value in assay [4] is over 2.
For `CCCCCCCCCNc1ccc(F)c(-c2nnn[nH]2)c1F`, the values for the MIC in assay [1] and in [2] were over 64 µg/mL and 50 µM (≈ 16.2 µg/mL), respectively. Besides, in assay [3], the IC50 was over 100 µM. Besides, the “Selectivity Index” value in assay [4] is on record as over 2.
On to `COc1cccc(OC)c1C(=O)N[C@@H]1C(=O)N2[C@@H]1SC(C)(C)[C@@H]2C(=O)O` [METHICILLIN], for which the MIC in assay [5] was found to be 1020 µg/mL (≈ 2690 µM); in assay [6], 1020 µg/mL (≈ 2690 µM); in assay [7], 1020 µg/mL (≈ 2690 µM); in assay [8], 1020 µg/mL (≈ 2690 µM); in [9], 256 µg/mL (≈ 673 µM); in assay [10], 256 µg/mL (≈ 673 µM). The minimum inhibitory concentration (MIC) is 256 µg/mL (≈ 673 µM) in [11]; 128 µg/mL (≈ 336 µM) in [12]; 128 µg/mL (≈ 336 µM) in assay [13]; 128 µg/mL (≈ 336 µM) in assay [14]; 64 µg/mL (≈ 168 µM) in assay [15]; 64 µg/mL (≈ 168 µM) in assay [16]. Also, the MIC came out at 64 µg/mL (≈ 168 µM) in assay [17]; 64 µg/mL (≈ 168 µM) in assay [18]; 64 µg/mL (≈ 168 µM) in [19]; 32 µg/mL (≈ 84.1 µM) in assay [20]; 32 µg/mL (≈ 84.1 µM) in assay [21]; 32 µg/mL (≈ 84.1 µM) in assay [22]. The MIC was 32 µg/mL (≈ 84.1 µM) in [23]; 16 µg/mL (≈ 42.1 µM) in assay [24]; 16 µg/mL (≈ 42.1 µM) in assay [25]; 16 µg/mL (≈ 42.1 µM) in assay [26]; 16 µg/mL (≈ 42.1 µM) in assay [27]; 16 µg/mL (≈ 42.1 µM) in [28]. For the same compound, the MIC is 16 µg/mL (≈ 42.1 µM) in assay [29], 16 µg/mL (≈ 42.1 µM) in assay [30], 8 µg/mL (≈ 21 µM) in assay [31] and 8 µg/mL (≈ 21 µM) in assay [32].
On to `CCCCCCCCCOc1ccc(F)c(C(N)=O)c1F`, for which the minimal inhibitory concentration (MIC) in [1] is over 64 µg/mL; in assay [2], 3.1 µM (≈ 0.928 µg/mL). The compound also gave an IC50 in assay [3] of 90 µM. The “Selectivity Index” value in assay [4] was 29.

Source of the values: ChEMBL document CHEMBL4330069, “Boosting the efficacy of anti-MRSA β-lactam antibiotics via an easily accessible, non-cytotoxic and orally bioavailable FtsZ inhibitor” (Eur J Med Chem, 2019).
